Assay results as given in PMC3352694 (International Journal of Nanomedicine, 2012).

How the values were obtained:
Caco-2 cell monolayers [1] = experiment: Uptake of Lac-NCTD and its nanoparticles into Caco-2 cell monolayers; format: in vitro ADME, human
Method in brief: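 Monolayers grown 15 days from 1 × 10⁵ cells/cm² in plates, washed, preincubated 15 min at 37°C in HBSS pH 7.4, then exposed to drug or nanoparticle solution. After uptake (15 min, chosen within the linear range), cells were washed thrice with cold HBSS, scraped, homogenized and ultracentrifuged. Supernatant was assayed by reversed-phase HPLC, normalized to Bradford protein and given as mg/g protein, three determinations.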

[2] = cited from earlier work
Caco-2 cell monolayers [3] = experiment: Bidirectional transepithelial transport across Caco-2 cell monolayers; format: in vitro ADME, human
Method in brief: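 Caco-2 cells (passage 30–50) seeded at 1 × 10⁵ cells/cm² on 1.1 cm² polycarbonate inserts (1 μm pores), used day 21 when TEER reached 700 Ω·cm² and phenol red permeability <0.5%/h. HBSS pH 7.4 preincubation 15 min, 37°C; drug or nanoparticles dosed apically or basolaterally; receiver sampled at 5–60 min with replacement; reversed-phase HPLC. Papp = dQ/dt/(A·C0); PDR from BL→AP and AP→BL; n = 3.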

Substance: Lactosyl-norcantharidin [Lac-NCTD]
- Effect of concentration on uptake (Caco-2 cell monolayers [1]; 100 μg/mL to 400 μg/mL): Concentration dependence or saturation was observed
- Uptake amount (Caco-2 cell monolayers [1]; 250 μg/mL, 4°C): 1.35 ± 0.13 mg/g protein
- Time course of uptake (Caco-2 cell monolayers [1]; 250 μg/mL, 37°C): linear in relation to time, from 0 minutes to 30 minutes
- Uptake amount (Caco-2 cell monolayers [1]; 250 μg/mL, pH 6.0): 0.82 ± 0.23 mg/g protein
- Effect of P-gp inhibitor CyA on uptake (Caco-2 cell monolayers [1]; CyA 20 μmol/L): facilitate the uptake procedure
- Effect of MRP2 inhibitor MK-571 on uptake (Caco-2 cell monolayers [1]; MK-571 50 μmol/L): facilitate the uptake procedure
- Therapy efficiency compared with NCTD [2]: significantly higher therapy efficiency
- Toxicity compared with NCTD [2]: lower toxicity
- Change of Papp apical to basolateral with CyA (Caco-2 cell monolayers [3]; 250 μg/mL, CyA 20 μmol/L): increased
- Change of Papp basolateral to apical with CyA (Caco-2 cell monolayers [3]; 250 μg/mL, CyA 20 μmol/L): decreased
- Change of Papp apical to basolateral with MK-571 (Caco-2 cell monolayers [3]; 250 μg/mL, MK-571 50 μmol/L): significantly increased
- Change of Papp basolateral to apical with MK-571 (Caco-2 cell monolayers [3]; 250 μg/mL, MK-571 50 μmol/L): lightly decreased
- Change of Papp with bypass transport enhancer SDCh (Caco-2 cell monolayers [3]; 250 μg/mL, SDCh 100 mmol/L, versus control): significantly increased
- Change of Papp with endocytosis inhibitor oxophenylarsine (Caco-2 cell monolayers [3]; 250 μg/mL, oxophenylarsine 25 mmol/L, versus control): no statistical difference
- Increase of Papp apical to basolateral with CyA (Caco-2 cell monolayers [3]; CyA 20 μmol/L added to the apical side): 1.41 times
- Increase of Papp apical to basolateral with MK-571 (Caco-2 cell monolayers [3]; MK-571 50 μmol/L added to the apical side): 2.29 times
